IC50 data for ten compounds are collected here from ChEMBL document CHEMBL1145762, “Antiplatelet activity of synthetic pyrrolo-benzylisoquinolines” (Bioorg Med Chem Lett, 2003).

Each structure is given as a SMILES string.

Holding throughout (assay type): functional, organism-based
For assay [1], the species on record is Homo sapiens. Put plainly: Antiplatelet aggregation (collagen-induced) activity at a concentration of 10 ug/mL. The method in brief: (§1)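 Platelets preincubated with test compound, aspirin or DMSO (0.5%, control) at 37 °C for 3 min, then aggregation inducer added (arachidonic acid, collagen, PAF or thrombin). IC50 values given as means ± S.E. (n=3).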
The species entered for assay [2] is Homo sapiens. Put plainly: Inhibitory activity against arachidonic acid-induced platelet aggregation at a concentration of 100 uM was determined. The method in brief: as §1
Assay [3] is filed under the species Homo sapiens. In words: Antiplatelet aggregation (platelet activating factor-induced) activity at a concentration of 2 ng/mL. The procedure, abridged:
as §1

For assay [4], the species on record is Homo sapiens. In words: Antiplatelet aggregation (thrombin-induced) activity at a concentration of 0.1 U. The procedure, abridged:
as §1

For orientation: IC50 means the concentration at which inhibition is half-maximal.

As to `COc1cccc(C2=C3c4cc(OC)c(OC)cc4CCN3C(=O)C2=O)c1`, the IC50 in the assay listed under Homo sapiens [1] is 6.1 µM; in the assay listed under Homo sapiens [2], 21 µM; in the assay listed under Homo sapiens [3], > 100 µM; in the assay listed under Homo sapiens [4] it was > 100 µM.

On to `COc1cc2c(cc1OC)C1=C(c3cccc(Br)c3)C(=O)C(=O)N1CC2`, for which the IC50 in the assay filed under Homo sapiens [1] is 23.3 µM; in the assay listed under Homo sapiens [2] it was 45.5 µM; in the assay filed under Homo sapiens [3], > 100 µM; in the assay listed under Homo sapiens [4], > 100 µM.

Consider `COc1ccc(C2=C3c4cc(OC)c(OC)cc4CCN3C(=O)C2=O)cc1`, for which the IC50 was found to be 9.15 µM in the assay listed under Homo sapiens [1], 15.2 µM in the assay filed under Homo sapiens [2], 33.2 µM in the assay filed under Homo sapiens [3] and 30.7 µM in the assay filed under Homo sapiens [4].

In the case of `COc1cc2c(cc1OC)C1=C(c3ccc(Cl)cc3)C(=O)C(=O)N1CC2`, the IC50 in the assay listed under Homo sapiens [1] was 30 µM; in the assay filed under Homo sapiens [2] it was 52.8 µM; in the assay listed under Homo sapiens [3] it was 84.8 µM; in the assay filed under Homo sapiens [4], > 100 µM.

On to `COc1cc2c(cc1OC)C1=C(c3ccccc3OC)C(=O)C(=O)N1CC2`, for which the IC50 is 35.8 µM in the assay listed under Homo sapiens [1], 65.5 µM in the assay filed under Homo sapiens [2], > 100 µM in the assay filed under Homo sapiens [3] and > 100 µM in the assay filed under Homo sapiens [4].

With `COc1cc2c(cc1OC)C1=C(c3ccccc3Cl)C(=O)C(=O)N1CC2`, the IC50 in the assay filed under Homo sapiens [1] was 44.9 µM; in the assay filed under Homo sapiens [2] it was 78.3 µM; in the assay filed under Homo sapiens [3], > 100 µM; in the assay filed under Homo sapiens [4], > 100 µM.

For `COc1cc2c(cc1OC)C1=C(c3cccc(Cl)c3)C(=O)C(=O)N1CC2`, the IC50 in the assay filed under Homo sapiens [1] was 37.5 µM; in the assay listed under Homo sapiens [2] it was 53.8 µM; in the assay listed under Homo sapiens [3], > 100 µM; in the assay listed under Homo sapiens [4], > 100 µM.

Regarding `COc1cc2c(cc1OC)C1=C(c3ccccc3Br)C(=O)C(=O)N1CC2`, the IC50 is 39.8 µM in the assay listed under Homo sapiens [1], > 100 µM in the assay filed under Homo sapiens [2], > 100 µM in the assay listed under Homo sapiens [3] and > 100 µM in the assay listed under Homo sapiens [4].

In the case of `COc1cc2c(cc1OC)C1=C(c3ccc(Br)cc3)C(=O)C(=O)N1CC2`, the IC50 in the assay filed under Homo sapiens [1] is 29.8 µM; in the assay listed under Homo sapiens [2], 72.7 µM; in the assay listed under Homo sapiens [3], > 100 µM; in the assay listed under Homo sapiens [4], > 100 µM.

As to `CC(=O)Oc1ccccc1C(=O)O` [ASPIRIN], the IC50 is 22.4 µM in the assay filed under Homo sapiens [1], 44.6 µM in the assay listed under Homo sapiens [2], > 100 µM in the assay filed under Homo sapiens [3] and > 100 µM in the assay filed under Homo sapiens [4].
